The record followed here is the M2OR odorant receptor database.

SMILES strings stand for the structures.

Holding throughout (conditions): stereoisomer not certain
Assay [1] has as its target T1, UniProt A2ATE5.
T1 sequence (whole entry): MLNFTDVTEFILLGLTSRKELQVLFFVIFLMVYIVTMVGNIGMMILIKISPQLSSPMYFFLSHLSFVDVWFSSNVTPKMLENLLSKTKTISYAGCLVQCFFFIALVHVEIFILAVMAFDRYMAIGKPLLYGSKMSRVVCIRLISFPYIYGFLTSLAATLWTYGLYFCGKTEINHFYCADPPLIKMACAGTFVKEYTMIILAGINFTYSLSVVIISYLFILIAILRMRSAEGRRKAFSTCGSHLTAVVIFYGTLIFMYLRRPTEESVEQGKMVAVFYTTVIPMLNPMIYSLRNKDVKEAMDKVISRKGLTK
Summed up: (§1)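 Each entry records the cell line, G-protein, co-transfected protein and tags used. Methods varied with the source, often transient luciferase assays in mammalian cell lines. A receptor–molecule pair is called responsive (active) if the original authors judged its signal statistically different from baseline and non-responsive (inactive) otherwise.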

The target of assay [2] is T2, UniProt A2AVB0.
T2 sequence (whole entry): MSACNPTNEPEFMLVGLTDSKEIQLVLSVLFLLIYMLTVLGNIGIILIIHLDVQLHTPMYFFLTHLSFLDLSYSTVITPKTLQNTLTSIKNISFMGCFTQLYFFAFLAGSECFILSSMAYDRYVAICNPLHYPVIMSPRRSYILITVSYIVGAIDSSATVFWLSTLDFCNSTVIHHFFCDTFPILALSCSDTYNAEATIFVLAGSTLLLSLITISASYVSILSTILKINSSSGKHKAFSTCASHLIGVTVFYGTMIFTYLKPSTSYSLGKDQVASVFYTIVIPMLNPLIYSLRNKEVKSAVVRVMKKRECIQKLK
Summed up:
as §1

The target of assay [3] is T3, UniProt E9PVX1.
T3 sequence (whole entry): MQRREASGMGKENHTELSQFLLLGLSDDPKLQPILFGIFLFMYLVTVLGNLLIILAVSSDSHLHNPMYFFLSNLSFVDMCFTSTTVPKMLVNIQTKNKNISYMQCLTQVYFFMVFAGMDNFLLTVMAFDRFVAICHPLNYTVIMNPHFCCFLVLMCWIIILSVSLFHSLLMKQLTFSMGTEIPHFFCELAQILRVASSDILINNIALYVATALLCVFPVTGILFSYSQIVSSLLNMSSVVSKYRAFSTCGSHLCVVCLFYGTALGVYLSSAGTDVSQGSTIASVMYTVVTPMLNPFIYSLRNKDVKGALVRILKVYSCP
The procedure, abridged:
as §1

In assay [4] the target is T4, UniProt E9PZ66.
T4 sequence (whole entry): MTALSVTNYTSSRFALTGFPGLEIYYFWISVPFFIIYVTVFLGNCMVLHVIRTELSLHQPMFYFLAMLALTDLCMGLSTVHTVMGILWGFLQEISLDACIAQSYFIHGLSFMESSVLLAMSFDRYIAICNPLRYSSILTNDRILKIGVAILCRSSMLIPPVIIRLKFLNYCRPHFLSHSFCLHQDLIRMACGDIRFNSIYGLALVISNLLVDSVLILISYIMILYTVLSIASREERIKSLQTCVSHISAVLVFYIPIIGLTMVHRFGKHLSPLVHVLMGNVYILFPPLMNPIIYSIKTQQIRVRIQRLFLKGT
Summed up:
as §1

Assay [5] concerns the target T5, UniProt E9Q4X7.
T5 sequence (whole entry): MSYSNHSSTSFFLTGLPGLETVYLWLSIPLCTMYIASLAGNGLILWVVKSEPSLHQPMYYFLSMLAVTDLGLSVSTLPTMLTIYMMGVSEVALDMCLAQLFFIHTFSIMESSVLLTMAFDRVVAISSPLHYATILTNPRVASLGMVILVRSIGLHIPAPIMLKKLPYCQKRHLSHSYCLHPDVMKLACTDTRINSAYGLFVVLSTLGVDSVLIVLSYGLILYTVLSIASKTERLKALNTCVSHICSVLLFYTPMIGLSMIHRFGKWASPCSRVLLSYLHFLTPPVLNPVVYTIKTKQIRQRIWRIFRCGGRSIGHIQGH
Summed up:
as §1

In assay [6] the target is T6, UniProt E9Q546.
T6 sequence (whole entry): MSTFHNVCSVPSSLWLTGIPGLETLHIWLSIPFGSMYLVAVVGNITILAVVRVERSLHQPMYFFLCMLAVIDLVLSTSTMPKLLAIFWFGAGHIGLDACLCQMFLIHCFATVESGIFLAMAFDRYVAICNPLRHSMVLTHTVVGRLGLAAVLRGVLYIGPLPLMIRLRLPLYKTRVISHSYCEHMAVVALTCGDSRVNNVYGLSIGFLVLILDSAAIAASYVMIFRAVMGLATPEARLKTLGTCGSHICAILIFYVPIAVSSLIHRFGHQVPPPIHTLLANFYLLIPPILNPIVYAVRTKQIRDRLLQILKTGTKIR
Summed up:
as §1

Assay [7] has as its target T7, UniProt E9Q6Z7.
T7 sequence (whole entry): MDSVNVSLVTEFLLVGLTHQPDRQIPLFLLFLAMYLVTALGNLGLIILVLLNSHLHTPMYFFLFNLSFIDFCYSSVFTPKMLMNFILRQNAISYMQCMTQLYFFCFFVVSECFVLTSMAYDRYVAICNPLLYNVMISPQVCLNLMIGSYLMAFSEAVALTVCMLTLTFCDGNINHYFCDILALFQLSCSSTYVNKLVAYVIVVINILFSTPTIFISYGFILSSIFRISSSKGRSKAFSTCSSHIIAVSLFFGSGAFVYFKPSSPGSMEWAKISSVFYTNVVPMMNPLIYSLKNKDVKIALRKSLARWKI
The procedure, abridged: as §1

Assay [8] deals with UniProt A2AVA9. Summed up:
as §1

Assay [9] addresses UniProt A2AVC3. Summed up: as §1
Assay [10] has as its target UniProt E9PXH6. The procedure, abridged:
as §1

Assay [11] concerns the target UniProt E9Q891. The procedure, abridged: as §1
In assay [12] the target is UniProt K7N5T5. The procedure, abridged:
as §1

Assay [13] addresses T8, UniProt E1BM68.
T8 sequence (whole entry): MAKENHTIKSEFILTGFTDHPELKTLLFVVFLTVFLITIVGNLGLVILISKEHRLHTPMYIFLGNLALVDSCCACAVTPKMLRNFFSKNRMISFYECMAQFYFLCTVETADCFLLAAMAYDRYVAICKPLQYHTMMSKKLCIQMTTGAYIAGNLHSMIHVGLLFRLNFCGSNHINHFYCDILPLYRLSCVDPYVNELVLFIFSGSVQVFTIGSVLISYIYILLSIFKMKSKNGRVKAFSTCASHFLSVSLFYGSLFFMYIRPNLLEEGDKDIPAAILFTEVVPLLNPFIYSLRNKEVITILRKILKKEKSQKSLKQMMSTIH
Summed up: as §1

The target in assay [14] is T9, UniProt E9QAT7.
T9 sequence (whole entry): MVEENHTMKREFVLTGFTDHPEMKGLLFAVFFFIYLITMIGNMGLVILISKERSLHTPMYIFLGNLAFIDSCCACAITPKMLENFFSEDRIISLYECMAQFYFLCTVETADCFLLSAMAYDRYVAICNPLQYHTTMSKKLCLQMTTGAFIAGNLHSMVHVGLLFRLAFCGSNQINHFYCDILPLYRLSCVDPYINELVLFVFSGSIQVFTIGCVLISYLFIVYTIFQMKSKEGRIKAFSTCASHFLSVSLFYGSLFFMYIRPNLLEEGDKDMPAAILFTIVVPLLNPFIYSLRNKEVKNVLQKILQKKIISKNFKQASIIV
The procedure, abridged:
as §1

In assay [15] the target is T10, UniProt E9PXN3.
T10 sequence (whole entry): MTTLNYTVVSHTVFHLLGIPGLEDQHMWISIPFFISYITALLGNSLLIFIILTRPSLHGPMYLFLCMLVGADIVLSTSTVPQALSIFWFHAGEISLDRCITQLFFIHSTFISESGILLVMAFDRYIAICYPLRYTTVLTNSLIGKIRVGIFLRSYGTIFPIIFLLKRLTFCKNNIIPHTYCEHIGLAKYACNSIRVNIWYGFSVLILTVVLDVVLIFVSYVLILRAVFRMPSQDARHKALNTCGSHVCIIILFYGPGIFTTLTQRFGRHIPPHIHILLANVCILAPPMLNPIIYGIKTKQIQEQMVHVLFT
Summed up: as §1

The target of assay [16] is T11, UniProt E9Q9Z6.
T11 sequence (whole entry): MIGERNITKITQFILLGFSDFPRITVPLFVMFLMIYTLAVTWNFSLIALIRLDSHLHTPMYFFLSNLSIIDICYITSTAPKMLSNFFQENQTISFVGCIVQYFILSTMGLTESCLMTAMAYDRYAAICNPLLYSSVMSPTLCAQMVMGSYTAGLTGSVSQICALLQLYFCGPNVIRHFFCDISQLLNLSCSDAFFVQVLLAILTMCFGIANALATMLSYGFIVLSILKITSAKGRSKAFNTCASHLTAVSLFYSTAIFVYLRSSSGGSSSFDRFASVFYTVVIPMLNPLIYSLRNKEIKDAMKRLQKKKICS
Summed up: as §1

Assay [17] has as its target T12, UniProt E9PX47.
T12 sequence (whole entry): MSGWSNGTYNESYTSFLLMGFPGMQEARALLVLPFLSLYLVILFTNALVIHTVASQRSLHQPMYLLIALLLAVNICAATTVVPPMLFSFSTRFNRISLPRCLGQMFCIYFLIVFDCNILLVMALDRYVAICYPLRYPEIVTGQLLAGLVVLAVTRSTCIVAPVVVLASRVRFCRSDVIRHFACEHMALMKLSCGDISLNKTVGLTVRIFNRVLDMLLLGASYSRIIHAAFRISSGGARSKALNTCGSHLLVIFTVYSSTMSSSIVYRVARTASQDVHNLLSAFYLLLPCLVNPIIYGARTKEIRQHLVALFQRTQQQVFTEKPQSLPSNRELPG
Summed up:
as §1

UniProt E9PXH6, sequence (E9PXH6 as listed by the source): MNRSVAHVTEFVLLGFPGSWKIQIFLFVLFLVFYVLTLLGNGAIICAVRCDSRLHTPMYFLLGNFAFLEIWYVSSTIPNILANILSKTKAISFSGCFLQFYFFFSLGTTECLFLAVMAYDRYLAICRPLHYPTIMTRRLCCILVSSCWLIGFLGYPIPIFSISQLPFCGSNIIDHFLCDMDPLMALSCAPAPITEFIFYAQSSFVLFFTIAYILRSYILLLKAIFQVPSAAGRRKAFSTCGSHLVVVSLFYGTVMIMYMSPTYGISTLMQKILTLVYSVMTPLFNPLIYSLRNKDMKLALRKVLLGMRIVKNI
UniProt K7N5T5, sequence (K7N5T5 as listed by the source): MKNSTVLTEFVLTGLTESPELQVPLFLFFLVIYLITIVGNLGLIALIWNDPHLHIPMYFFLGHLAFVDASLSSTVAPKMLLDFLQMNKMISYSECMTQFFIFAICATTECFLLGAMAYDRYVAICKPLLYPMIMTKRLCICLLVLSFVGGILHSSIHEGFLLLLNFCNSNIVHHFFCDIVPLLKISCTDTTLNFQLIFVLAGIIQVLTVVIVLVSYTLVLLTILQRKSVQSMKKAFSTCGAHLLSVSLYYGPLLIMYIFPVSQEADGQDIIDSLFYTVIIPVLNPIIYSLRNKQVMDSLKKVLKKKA
UniProt A2AVA9, sequence (A2AVA9 as listed by the source): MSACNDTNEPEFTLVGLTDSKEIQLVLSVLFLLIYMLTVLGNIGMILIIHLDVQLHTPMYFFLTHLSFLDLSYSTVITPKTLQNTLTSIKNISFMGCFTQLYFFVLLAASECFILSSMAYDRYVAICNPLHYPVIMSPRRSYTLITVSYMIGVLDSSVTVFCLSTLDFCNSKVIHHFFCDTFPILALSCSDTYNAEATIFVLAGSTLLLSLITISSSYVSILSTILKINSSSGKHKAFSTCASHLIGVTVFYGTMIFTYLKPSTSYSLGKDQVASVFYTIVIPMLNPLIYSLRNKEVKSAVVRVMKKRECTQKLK
UniProt A2AVC3, sequence (A2AVC3 as listed by the source): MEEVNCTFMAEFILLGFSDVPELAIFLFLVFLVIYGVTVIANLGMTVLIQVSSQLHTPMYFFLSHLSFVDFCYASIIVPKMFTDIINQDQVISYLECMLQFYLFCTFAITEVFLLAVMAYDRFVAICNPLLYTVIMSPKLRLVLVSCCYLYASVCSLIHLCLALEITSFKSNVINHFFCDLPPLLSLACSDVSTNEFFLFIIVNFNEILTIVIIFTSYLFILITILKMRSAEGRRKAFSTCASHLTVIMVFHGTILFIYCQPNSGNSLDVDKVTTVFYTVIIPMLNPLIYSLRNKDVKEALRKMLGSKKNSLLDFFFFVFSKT
UniProt E9Q891, sequence (E9Q891 as listed by the source): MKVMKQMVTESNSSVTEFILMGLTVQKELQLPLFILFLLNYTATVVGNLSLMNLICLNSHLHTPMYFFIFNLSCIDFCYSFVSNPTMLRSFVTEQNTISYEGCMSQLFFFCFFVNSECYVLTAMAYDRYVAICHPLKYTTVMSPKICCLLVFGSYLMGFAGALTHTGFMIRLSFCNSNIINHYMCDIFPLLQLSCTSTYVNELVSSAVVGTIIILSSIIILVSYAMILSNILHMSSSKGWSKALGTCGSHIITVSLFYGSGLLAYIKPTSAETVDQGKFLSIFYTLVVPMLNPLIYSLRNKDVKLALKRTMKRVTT

For `CCCCCOC(=O)CCC`, the “odorant receptor agonist call” value in [1], in assay [2], in [3], in assay [4], in assay [5] and in assay [6] was “inactive” each time. For the same compound, the “odorant receptor agonist call” value in assay [7] is “inactive”.

Turning to `CCOC(=O)C(C)CC` (configuration not stated), the “odorant receptor agonist call” value in assay [1], in assay [2], in [3], in assay [4], in assay [5] and in assay [6] was “inactive” each time. Besides, the “odorant receptor agonist call” value in [7] was “inactive”.

For `CCc1occc(=O)c1O`, the “odorant receptor agonist call” value in [1] was “active”. The “odorant receptor agonist call” value in assay [2], in assay [3], in assay [4], in assay [5], in assay [6] and in assay [7] was “inactive” in each case.

For the compound `CCCCCC(C)O` (configuration not stated), the “odorant receptor agonist call” value in assay [1], in [2], in assay [3], in assay [4], in assay [5] and in assay [6] was “inactive” in each case. In addition, the “odorant receptor agonist call” value in assay [7] was “inactive”.

Regarding `CC(C)=C1CCC(C)CC1=O` (configuration not stated), the “odorant receptor agonist call” value in assay [1], in assay [2], in [3], in assay [4], in assay [5] and in assay [6] was “inactive” each time. The “odorant receptor agonist call” value in assay [7] was “inactive”.

Regarding `CCCCCCCOC(=O)C(C)C`, the “odorant receptor agonist call” value in assay [1], in [2], in assay [3], in assay [4], in [5] and in assay [6] was “inactive” each time. Also, in [7], the “odorant receptor agonist call” value is “inactive”.

Take `C=C(C)C1CC=C(C)CC1` (configuration not stated): the “odorant receptor agonist call” value in assay [1], in [2], in assay [3], in assay [4], in assay [5] and in assay [6] was “inactive” each time. In addition, in assay [7], the “odorant receptor agonist call” value was “inactive”.

For the compound `CCCCCCC=CC=O`, the “odorant receptor agonist call” value in assay [1], in assay [2], in [3], in assay [4], in assay [5] and in assay [6] was “inactive” each time. In assay [7], the “odorant receptor agonist call” value is “inactive”.

Consider `CCOC(=O)CC(C)C`, for which the “odorant receptor agonist call” value in assay [1], in assay [2], in [3], in [4], in assay [5] and in [6] was “inactive” in each case. Moreover, in assay [7], the “odorant receptor agonist call” value was “inactive”.

On to `COC(OC)c1ccccc1`, for which the “odorant receptor agonist call” value in assay [1], in assay [2], in assay [3], in [4], in [5] and in assay [6] was “inactive” each time. Further, the “odorant receptor agonist call” value in [7] is “inactive”.

In the case of `CC(=O)C=CC1=C(C)CCCC1(C)C`, the “odorant receptor agonist call” value in assay [1], in assay [2], in [3], in assay [4], in [5] and in assay [6] was “inactive” throughout. For the same compound, the “odorant receptor agonist call” value in [7] was “inactive”.

As to `OCC=Cc1ccccc1`, the “odorant receptor agonist call” value in assay [1], in [2], in [3], in assay [4], in [5] and in assay [6] was “inactive” throughout. Moreover, the “odorant receptor agonist call” value in assay [7] was “inactive”.

`CCCCCOC(=O)CC`: the “odorant receptor agonist call” value in assay [1], in assay [2], in [3], in assay [4], in assay [5] and in assay [6] was “inactive” throughout. Also, the “odorant receptor agonist call” value in assay [7] is “inactive”.

For `CSSCc1ccco1`, the “odorant receptor agonist call” value in assay [1], in assay [2], in assay [3], in assay [4], in assay [5] and in assay [6] was “inactive” in each case. For the same compound, in assay [7], the “odorant receptor agonist call” value was “inactive”.

Regarding `O=c1ccc2ccccc2o1`, the “odorant receptor agonist call” value in assay [8], in assay [10] and in assay [11] was “active” each time. Also, the “odorant receptor agonist call” value in assay [9] and in [12] was “inactive” in each case.

Regarding `CC(=O)c1nccnc1C`, the “odorant receptor agonist call” value in [13] was “active”. In addition, the “odorant receptor agonist call” value in assay [14] is “inactive”.

Consider `CCc1nccnc1C(C)=O`, for which the “odorant receptor agonist call” value in assay [13] was “active”. Moreover, the “odorant receptor agonist call” value in assay [14] is “inactive”.

As to `CCCC(C)=O`, in [15], the “odorant receptor agonist call” value is “inactive”.

With `CC1CC=CCCCCCCCCCC(=O)C1` (configuration not stated), in assay [16], the “odorant receptor agonist call” value was “active”.

Regarding `CCCCOC(=O)CCC`, the “odorant receptor agonist call” value in assay [17] and in assay [15] was “inactive” throughout.

As for `CCCCCCCCCCCC(=O)O`, in assay [15], the “odorant receptor agonist call” value was “active”.
